Measurements as given in PubChem BioAssay AID624316 (Broad Institute, 2012).
“And” between values parts separate entries of the source, which are not always exact repeats. Equal entries are not always repeated. The source made the active and inactive calls.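 The calls were made as follows: active = compounds lowering reporter light with a fitted AC50 at or below twice their top valid dose; inconclusive = flat partial inhibition or an unreliable curve fit; inactive = the rest.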

Test system: SK-MEL-5 TRPM1 promoter luciferase reporter, 24 h
Experiment: decrease of TRPM1 reporter luminescence in SK-MEL-5 – cell-based, dry powder samples, set 4, MITF inhibitor project, dose response (AID 624316)
How it was run: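 incubation = compound added 24 h post-plating, 24 h exposure at 37 °C | test system = SK-MEL-5 melanoma line stably carrying TRPM1 promoter–luciferase reporter | medium = phenol-red-free DMEM, 10% FBS | dosing = compounds pinned into wells as DMSO solutions | technique = luciferase luminescence with SteadyGlo, 5 min room temperature | benchmarks = parthenolide as positive control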

Structure (SMILES)	AC50
COc1ccc(C2=C(NC(=O)c3ccc(OC)cc3-c3cccc(OC)c3)C(=O)c3ccccc3C2=O)cc1	> 70 µM (inactive)
O=C1C(NS(=O)(=O)c2ccc(Br)cc2)=C(N2CCSCC2)C(=O)c2ccccc21	9.91 µM
O=C(NC1=C(c2ccc(Oc3ccccc3)cc2)C(=O)c2ccccc2C1=O)c1ccccc1	> 70 µM (inactive)
CC(=O)NC1=C(c2ccccc2)C(=O)c2ccccc2C1=O	5.51 µM
CCN1CCN(C2=C(NS(=O)(=O)c3cccs3)C(=O)c3ccccc3C2=O)CC1	1.73 µM
Cc1nc2ccccc2n1/N=C/c1ccc([N+](=O)[O-])s1	1.86 µM
O=C1C(NS(=O)(=O)c2ccccc2)=C(N2CCCCC2)C(=O)c2ccccc21	28.3 µM
C=CCNC1=C(Nc2ccccc2)C(=O)c2ccccc2C1=O	12.4 µM
CC(=O)NC1=C(c2ccc3c(c2)oc2ccccc23)C(=O)c2ccccc2C1=O	1.59 µM
O=C1C(NS(=O)(=O)c2ccc(Br)cc2)=C(c2ccccc2)C(=O)c2ccccc21	24 µM
COc1cccc(-c2cc(C(=O)NC3=C(Cl)C(=O)c4ccccc4C3=O)ccc2OC)c1	3.3 µM
COc1ccc(C2=C(NC(C)=O)C(=O)c3ccccc3C2=O)cc1	5.44 µM
O=C(NC1=C(Cl)C(=O)c2ccccc2C1=O)c1ccccc1	0.854 µM
CN1CCN(C2=C(NS(=O)(=O)c3cccs3)C(=O)c3ccccc3C2=O)CC1	2.06 µM
COc1ccc(C(=O)NC2=C(c3ccc(OC(F)(F)F)cc3)C(=O)c3ccccc3C2=O)cc1	35.5 µM
O=C1C(Nc2ccccc2)=C(N2CCCCC2)C(=O)c2ccccc21	2.78 µM
COc1ccc(C(=O)NC2=C(c3ccccc3)C(=O)c3ccccc3C2=O)cc1	10.9 µM
O=C(CNc1cccc2ccccc12)N/N=C/c1ccc([N+](=O)[O-])o1	1.67 µM
CCN1CCN(C2=C(NS(=O)(=O)c3ccc(Br)cc3)C(=O)c3ccccc3C2=O)CC1	4.06 µM
O=C(NC1=C(N2CCSCC2)C(=O)c2ccccc2C1=O)c1ccc(Br)cc1	8.75 µM
CN1CCN(C2=C(NS(=O)(=O)c3ccccc3)C(=O)c3ccccc3C2=O)CC1	0.614 µM
O=C1C(NS(=O)(=O)c2ccc(Br)cc2)=C(N2CCN(c3ccccc3)CC2)C(=O)c2ccccc21	17.1 µM
C=CCNC1=C(Cl)C(=O)c2ccccc2C1=O	1.67 µM and 2.18 µM
C[C@@H](NC1=C(Nc2ccccc2)C(=O)c2ccccc2C1=O)c1ccccc1	9.76 µM
COc1ccc(C2=C(NC(=O)c3cccc(Cl)c3)C(=O)c3ccccc3C2=O)cc1	19.9 µM
O=C(NC1=C(c2ccc(OC(F)(F)F)cc2)C(=O)c2ccccc2C1=O)c1ccccc1	32 µM

Structure (SMILES)	AC50
COc1ccc(C2=C(NC(=O)c3ccc(Cl)cc3)C(=O)c3ccccc3C2=O)cc1	16.4 µM
CC(=O)NC1=C(c2ccc(Oc3ccccc3)cc2)C(=O)c2ccccc2C1=O	14.8 µM
CCN(CC)CCCCNC1=C(Nc2ccccc2)C(=O)c2ccccc2C1=O	2.87 µM
O=C1C(NS(=O)(=O)c2cccs2)=C(N2CCCCC2)C(=O)c2ccccc21	21.7 µM
CC(=O)N(C)C1=C(N2CCN(C)CC2)C(=O)c2ccccc2C1=O	0.372 µM
NC1=CC(=O)c2ccccc2C1=O	1.41 µM
NC1=C(c2ccc(OC(F)(F)F)cc2)C(=O)c2ccccc2C1=O	16.3 µM
O=C1C(Nc2ccccc2)=C(N2CCOCC2)C(=O)c2ccccc21	5.81 µM and 4.63 µM
C=CCNC1=C(N2CCCCC2)C(=O)c2ccccc2C1=O	0.538 µM
CCN(CC)CCCNC1=C(N(C)C(C)=O)C(=O)c2ccccc2C1=O	0.188 µM
C=C1C(=O)OC2C1CC/C(C)=C\CCC1(C)OC21 (stereo not drawn)	4.91 µM
CCN1CCN(C2=C(Nc3ccccc3)C(=O)c3ccccc3C2=O)CC1	0.689 µM
O=C1C(NS(=O)(=O)c2ccccc2)=C(N2CCOCC2)C(=O)c2ccccc21	18.5 µM
O=C(NC1=C(c2ccccc2)C(=O)c2ccccc2C1=O)c1ccco1	8.11 µM
O=C(NC1=C(N2CCCCC2)C(=O)c2ccccc2C1=O)c1ccccc1	25.6 µM
CN1CCN(C2=C(NS(=O)(=O)c3ccc(Br)s3)C(=O)c3ccccc3C2=O)CC1	2.57 µM
O=C(NC1=C(c2ccccc2)C(=O)c2ccccc2C1=O)c1ccc(Br)cc1	12.3 µM
O=C(NC1=C(N2CCCCC2)C(=O)c2ccccc2C1=O)c1ccc(Br)cc1	36.2 µM
COc1ccc(C2=C(N)C(=O)c3ccccc3C2=O)cc1	25.1 µM
NC1=C(c2ccccc2)C(=O)c2ccccc2C1=O	7.61 µM
O=C1C(Nc2ccccc2)=C(NS(=O)(=O)c2ccccc2[N+](=O)[O-])C(=O)c2ccccc21	29 µM
COc1ccc(C(=O)NC2=C(c3ccc(OC)cc3)C(=O)c3ccccc3C2=O)cc1	8.59 µM
C=CCNC1=C(N2CCOCC2)C(=O)c2ccccc2C1=O	1.54 µM
CN1CCN(C2=C(NC(=O)c3ccc(Br)cc3)C(=O)c3ccccc3C2=O)CC1	0.921 µM
COc1ccc(C2=C(NC(=O)c3ccccc3Cl)C(=O)c3ccccc3C2=O)cc1	6.21 µM
C=CCNC1=C(N2CCSCC2)C(=O)c2ccccc2C1=O	2.81 µM

Structure (SMILES)	AC50
O=C(NC1=C(c2ccc(OC(F)(F)F)cc2)C(=O)c2ccccc2C1=O)c1ccc(Br)cc1	20.5 µM
C=CCNC1=C(N(C)C(C)=O)C(=O)c2ccccc2C1=O	0.107 µM
O=C1C(NS(=O)(=O)c2ccc(Br)cc2)=C(c2ccc(OC(F)(F)F)cc2)C(=O)c2ccccc21	12 µM
O=C(NC1=C(N2CCN(c3ccccc3)CC2)C(=O)c2ccccc2C1=O)c1ccccc1	15 µM
O=C(NC1=C(N2CCOCC2)C(=O)c2ccccc2C1=O)c1ccccc1	6 µM
Cc1ccc(C(=O)NC2=C(c3ccc(OC(F)(F)F)cc3)C(=O)c3ccccc3C2=O)o1	15.4 µM
O=C(NC1=C(N2CCOCC2)C(=O)c2ccccc2C1=O)c1ccc(Br)cc1	11.3 µM
CCN1c2ccccc2NC2N=C(OC)C(c3ccccc3)C21 (stereo not drawn)	2.5 µM
C=CCNC1=C(NCCN(CC)CC)C(=O)c2ccccc2C1=O	1.75 µM
O=C1C=C(Nc2ccccc2)C(=O)c2ccccc21	4.07 µM
CC(=O)NC1=C(c2ccc(Cl)cc2)C(=O)c2ccccc2C1=O	5.17 µM
O=C(NC1=C(c2ccccc2)C(=O)c2ccccc2C1=O)c1ccccc1	6.77 µM
CC1CCN(CC(CS(=O)(=O)c2ccc([N+](=O)[O-])cc2)N2CCC(C)CC2)CC1 (stereo not drawn)	4.72 µM
C=CCNC1=C(NS(=O)(=O)c2ccc(Br)cc2)C(=O)c2ccccc2C1=O	7.27 µM
CCN1CCN(C2=C(NC(=O)c3ccccc3)C(=O)c3ccccc3C2=O)CC1	0.582 µM
COc1ccc(C2=C(NC(=O)c3ccc4ccccc4c3)C(=O)c3ccccc3C2=O)cc1	> 70 µM (inactive)
O=C1C(Nc2ccccc2)=C(N2CCN(c3ccccc3)CC2)C(=O)c2ccccc21	8.06 µM
CC(=O)N(C)C1=C(N2CCCCC2)C(=O)c2ccccc2C1=O	0.7 µM
O=C(NC1=C(c2ccc(OC(F)(F)F)cc2)C(=O)c2ccccc2C1=O)c1ccco1	21 µM
C=CCNC1=C(NCCCN(CC)CC)C(=O)c2ccccc2C1=O	3.12 µM
C=CCNC1=C(N2CCN(C)CC2)C(=O)c2ccccc2C1=O	3.74 µM
O=C1C(NS(=O)(=O)c2ccc(Br)s2)=C(N2CCCCC2)C(=O)c2ccccc21	19.3 µM
O=C1C(NS(=O)(=O)c2cccs2)=C(N2CCOCC2)C(=O)c2ccccc21	9.86 µM
CC(=O)NC1=C(c2cccc(Cl)c2)C(=O)c2ccccc2C1=O	3.93 µM
CCN1CCN(C2=C(NC(=O)c3ccc(Br)cc3)C(=O)c3ccccc3C2=O)CC1	0.566 µM
CCN1CCN(C2=C(NS(=O)(=O)c3ccc(Br)s3)C(=O)c3ccccc3C2=O)CC1	4.1 µM

Structure (SMILES)	AC50
Cc1ccc(C(=O)NC2=C(c3ccccc3)C(=O)c3ccccc3C2=O)o1	4.8 µM
C=CCNC1=C(NCCCN2CCOCC2)C(=O)c2ccccc2C1=O	7.39 µM
COc1cccc(C2=C(NC(=O)c3ccccc3)C(=O)c3ccccc3C2=O)c1	13.9 µM
CCN(CC)CCNC1=C(Nc2ccccc2)C(=O)c2ccccc2C1=O	1.66 µM
COc1ccc(C2=C(NC(=O)c3cccc(OC)c3)C(=O)c3ccccc3C2=O)cc1	11.4 µM
O=C1C(NS(=O)(=O)c2ccc(Br)s2)=C(N2CCSCC2)C(=O)c2ccccc21	20.5 µM
O=C1C(NS(=O)(=O)c2ccc(Br)s2)=C(N2CCOCC2)C(=O)c2ccccc21	19.9 µM
CC(=O)N(C)C1=C(N2CCOCC2)C(=O)c2ccccc2C1=O	1.89 µM
CCN1CCN(C2=C(N(C)C(C)=O)C(=O)c3ccccc3C2=O)CC1	0.367 µM
CN1CCN(C2=C(Nc3ccccc3)C(=O)c3ccccc3C2=O)CC1	4.78 µM
O=C1C(NS(=O)(=O)c2ccc(Br)cc2)=C(N2CCCCC2)C(=O)c2ccccc21	14.2 µM
O=C(NC1=C(N2CCSCC2)C(=O)c2ccccc2C1=O)c1ccccc1	3.61 µM
COc1ccc(C2=C(NC(=O)c3ccccc3OC)C(=O)c3ccccc3C2=O)cc1	15.7 µM
C=CCNC1=C(N2CCN(CC)CC2)C(=O)c2ccccc2C1=O	4.12 µM
C=CCNC1=C(NS(=O)(=O)c2cccs2)C(=O)c2ccccc2C1=O	12 µM
CCN(CC)CCCNC1=C(Nc2ccccc2)C(=O)c2ccccc2C1=O	2.38 µM
NC1=C(NC(=O)c2ccccc2)C(=O)c2ccccc2C1=O	4.37 µM
CN1CCN(C2=C(NC(=O)c3ccccc3)C(=O)c3ccccc3C2=O)CC1	0.508 µM
COC1=C(NS(=O)(=O)c2ccccc2)C(=O)c2ccccc2C1=O	6.65 µM
O=C1C(NCCCN2CCOCC2)=C(Nc2ccccc2)C(=O)c2ccccc21	4.03 µM
O=C1C(NS(=O)(=O)c2ccc(Br)cc2)=C(N2CCOCC2)C(=O)c2ccccc21	6.87 µM
COc1ccc(S(=O)(=O)N(C(C)=O)c2ccc(OC(C)=O)c3ccccc23)cc1[N+](=O)[O-]	6.67 µM
C=CCNC1=C(NC(=O)c2ccccc2)C(=O)c2ccccc2C1=O	11.7 µM
O=C1C(Nc2ccccc2)=C(N2CCSCC2)C(=O)c2ccccc21	7.75 µM
O=C(NC1=C(c2ccc(OC(F)(F)F)cc2)C(=O)c2ccccc2C1=O)c1ccccc1F	17.1 µM
